Assays:
L1210 [1] = assay: In vitro inhibition of uptake [3H]-spermidine in L1210 (murine leukemia) cells.; type: functional, cell-based, Mus musculus
[2] = Acute toxicity was assessed after ip administration of a single dose of 325 mg/kg to a group of 5 female CD-1 mice; type: organism-based; set-up: dose 325 mg/kg, route intraperitoneal; settings: CD-1, mouse, in vivo
[3] = Effect of Chronic compound treatment on polyamine homeostasis in mouse kidney (native[N+]) at total dose of 100 mg/kg; type: ADME, organism-based; set-up: dose 100 mg/kg; settings: in vivo
Method in brief: (§1)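 Groups of three female CD-1 mice were given 20 mg/kg/day as a single daily ip injection for 5 days (total 100 mg/kg, 215.3 μmol/kg). Mice were sacrificed 24 h after the last dose. Liver and kidney perchloric acid extracts were dansylated and run on HPLC, quantified against calibration curves. [N+] equivalents = 2[diamine] + 3[triamine] + 4[tetraamine], in nequiv/g wet weight, ±SD.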

[4] = Effect of Chronic compound treatment on polyamine homeostasis in mouse liver(total[N+]) total dose of 100 mg/kg; type: ADME, organism-based; set-up: dose 100 mg/kg; settings: in vivo; method in brief: as §1
L1210 [5] = assay: Growth inhibitory activity of compound on L1210 cells after 48 hours; type: functional, cell-based; settings: Mus musculus, L1210, 48 h
Method in brief: (§2)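 Murine L1210 leukemia cells were kept in log-phase suspension in RPMI-1640 with 10% FBS, 2% HEPES-MOPS, 1 mM aminoguanidine and 1 mM L-glutamine at 37 °C under 5% CO₂. They were dosed at 0.5–1.0 × 10⁵ cells/mL with analogue in sterile water, 0.2 μm filtered. For the 96 h value, cells were reseeded at 48 h. Cells were counted electronically. IC50 is the concentration giving 50% of control growth, net of the inoculum.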

L1210 [6] = assay: Growth inhibitory activity of compound on L1210 cells after 96 hours; type: functional, cell-based; settings: Mus musculus, L1210, 96 h; method in brief: as §2
[7] = Effect of Chronic compound treatment on polyamine homeostasis in mouse liver (native[N+]) total dose of 100 mg/kg; type: ADME, organism-based; set-up: dose 100 mg/kg; settings: in vivo; method in brief: as §1
[8] = Effect of Chronic compound treatment on polyamine homeostasis in mouse kidney (total[N+]) at total dose of 100 mg/kg; type: ADME, organism-based; set-up: dose 100 mg/kg; settings: in vivo; method in brief: as §1
L1210 [9] = assay: Ability to competitively inhibit radioligand spermidine transport in L1210 cells; type: functional, cell-based, Mus musculus
Method in brief: (§3)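 Murine L1210 leukemia cells in RPMI-1640 with 10% FBS and 1 mM aminoguanidine. Pellets washed in cold medium containing 1 mM SPD, dissolved in NaOH, scintillation counted. Ki from Lineweaver–Burke plots; Km(SPD) 2.1 μM; mean of ≥3 experiments.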

[10] = Effect of Chronic compound treatment on polyamine homeostasis in mouse liver(total[N+]) at total dose of 90 mg/kg; type: ADME, organism-based; set-up: dose 90 mg/kg; settings: in vivo
Method in brief: (§4)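 Groups of three female CD-1 mice were dosed at 15 mg/kg/day for 6 days (total 90 mg/kg, 208.3 μmol/kg). Mice were sacrificed 1 day after the final dose. Liver and kidney perchloric acid extracts were dansylated and analysed by HPLC against calibration standards. [N+] equivalents = 2[diamine] + 3[triamine] + 4[tetraamine], in nequiv/g wet weight, ±SD.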

L1210 (Mus musculus) = assay: Growth inhibitory activity of compound on L1210 cells after 96 hours; settings: L1210, 96 h
[11] = Effect of Chronic compound treatment on polyamine homeostasis in mouse kidney (native[N+]) at total dose of 90 mg/kg; type: ADME, organism-based; set-up: dose 90 mg/kg; settings: in vivo; method in brief: as §4
[12] = Effect of Chronic compound treatment on polyamine homeostasis in mouse liver (native[N+]) at total dose of 90 mg/kg; type: ADME, organism-based; set-up: dose 90 mg/kg; settings: in vivo; method in brief: as §4
L1210 [13] = assay: Ability to competitively inhibit uptake of radiolabeled spermidine in L1210 cells; type: functional, cell-based, Mus musculus; method in brief: as §3

## CCNCCCNC1CCC(NCCCNCC)CC1 (stereo unspecified)
L1210 [1]
  Ki: 7900 nM

## C(CCNCCC1CCNCC1)CNCCC1CCNCC1
L1210 [1]
  Ki: 18100 nM

## CCNCCCNCCCNCCCNCC [BIS(ETHYL)NORSPERMINE]
[2]
  LD50: 325 mg/kg

## CCNCCC(O)CNCCCCNCC(O)CCNCC (stereo unspecified)
[3]
  LD50: 3251 mg/kg
[4]
  LD50: 6706 mg/kg
L1210 [5]
  IC50: 600 nM
L1210 [6]
  IC50: 50 nM
[7]
  LD50: 6118 mg/kg
[2]
  LD50: 325 mg/kg
[8]
  LD50: 5427 mg/kg
L1210 [9]
  Ki: 1800 nM

## C(CNC1CCNCC1)CNC1CCNCC1
L1210 [1]
  Ki: 60500 nM

## c1cc(NCCCNc2ccncc2)ccn1
L1210 [1]
  Ki: > 500000 nM

## CCNCCCCNCCCCNCCCCNCC [DIETHYLHOMOSPERMINE]
[10]
  LD50: 7806 mg/kg
L1210 (Mus musculus)
  IC50: 50 nM
[11]
  LD50: 1560 mg/kg
[12]
  LD50: 5506 mg/kg
[2]
  LD50: 325 mg/kg

## CCNCCCCNC1CCC(NCCCCNCC)CC1 (stereo unspecified)
L1210 [1]
  Ki: 3500 nM

## c1cc(CNCCCCNCc2ccncc2)ccn1
L1210 [1]
  Ki: > 500000 nM

## C(CCNCCCCNC12CC3CC(CC(C3)C1)C2)CNCCCCNC12CC3CC(CC(C3)C1)C2
L1210 [13]
  Ki: 2000 nM

Source: ChEMBL document CHEMBL1129073, “Metabolically programmed polyamine analogue antidiarrheals” (J Med Chem, 1996)
